According to ChEMBL document CHEMBL1124739, “Selective class III antiarrhythmic agents. 1 Bis(arylalkyl)amines” (J Med Chem, 1990):
Where “and” joins values, the source holds several entries; their conditions need not be identical. Equal values may be shown once.

How the values were obtained:
[1] = organism: Cavia porcellus; assay: Concentration required to prolong the effective refractory period (ERP) by 25% in isolated guinea pig left atria; type: functional
Summary of the method: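 Isolated guinea pig left atria were studied by the extrastimulus technique. The molar concentration raising ERP by 25% (ED25) was determined. Values are the mean of two similar determinations, ±4%.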

[2] = organism: Cavia porcellus; assay: The degree of cardiac depression produced by a concentration of 10 E-4 M was determined in guinea pig; type: functional
Summary of the method: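 Cardiac depression was measured at 10⁻⁴ M in the isolated guinea pig left atrial preparation and taken as an index of class I activity.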

[3] = Distribution coefficient at pH 7.4; type: physicochemical; details: octanol/water
[4] = organism: Cavia porcellus; assay: Maximum rate of depolarization (MRD) during phase 0 in guinea pig right papillary muscle was determined at concentration 10E-6 M; type: functional, Muscle tissue
Summary of the method: (§1)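 Isolated guinea pig right papillary muscle exposed to the concentration given in each line. Action potential duration was read at 50% and 90% repolarization, and phase 0 maximum rate of depolarization (MRD) was also recorded. Values are means ± SD of 30 or 31 observations from three preparations, compared with control by t test.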

[5] = organism: Cavia porcellus; assay: Action potential duration (APD50) repolarization in guinea pig right papillary muscle was determined at concentration 5 x 10E-9 M; type: functional, Muscle tissue; summary of the method: as §1
[6] = organism: Cavia porcellus; assay: Maximum rate of depolarization (MRD) during phase 0 in guinea pig right papillary muscle was determined at concentration 2 x 10E-5 M; type: functional, Muscle tissue; summary of the method: as §1
[7] = organism: Cavia porcellus; assay: Maximum rate of depolarization (MRD) during phase 0 in guinea pig right papillary muscle was determined at concentration 5 x 10E-8 M; type: functional, Muscle tissue; summary of the method: as §1
[8] = Oral bioavailability in dog; type: ADME, organism-based, Canis lupus familiaris; details: in vivo
[9] = organism: Cavia porcellus; assay: Action potential duration (APD90) repolarization in guinea pig right papillary muscle was determined at concentration 5 x 10E-9 M; type: functional, Muscle tissue; summary of the method: as §1
[10] = organism: Cavia porcellus; assay: Action potential duration (APD50) repolarization in guinea pig right papillary muscle was determined at concentration 10E-6 M; type: functional, Muscle tissue; summary of the method: as §1
[11] = Oral bioavailability in man; type: ADME, organism-based; details: human, in vivo
[12] = organism: Cavia porcellus; assay: Action potential duration (APD90) repolarization in guinea pig right papillary muscle was determined at concentration 10E-6 M; type: functional, Muscle tissue; summary of the method: as §1
[13] = organism: Cavia porcellus; assay: Action potential duration (APD50) repolarization in guinea pig right papillary muscle was determined at concentration 2 x 10E-5 M; type: functional, Muscle tissue; summary of the method: as §1
[14] = organism: Cavia porcellus; assay: Action potential duration (APD90) repolarization in guinea pig right papillary muscle was determined at concentration 5 x 10E-8 M; type: functional, Muscle tissue; summary of the method: as §1
[15] = organism: Cavia porcellus; assay: Maximum rate of depolarization (MRD) during phase 0 in guinea pig right papillary muscle was determined at concentration 5 x 10E-9 M; type: functional, Muscle tissue; summary of the method: as §1
[16] = organism: Cavia porcellus; assay: Action potential duration (APD50) repolarization in guinea pig right papillary muscle was determined at concentration 5 x 10E-8 M; type: functional, Muscle tissue; summary of the method: as §1

Row | Structure (SMILES) | ED25 [1] [µM] | Cardiac depression [2] [%] | other results
1 | CN(CCOc1ccc(CC(N)=O)cc1)CCc1ccc(NS(C)(=O)=O)cc1 | 10 | 7 | 
2 | COC(=O)c1ccc(OCCN(C)CCc2ccc(NS(C)(=O)=O)cc2)cc1 | 4.1 | 47 | 
3 | CN(CCOc1ccc(C(N)=O)cc1)CCc1ccc(NS(C)(=O)=O)cc1 | 1.5 | 7 | 
4 | CN(CCSc1ccc(NS(C)(=O)=O)cc1)CCc1ccc(NS(C)(=O)=O)cc1 | 0.3 | 21 | 
5 | CN(CCCCc1ccc(NS(C)(=O)=O)cc1)CCc1ccc(NS(C)(=O)=O)cc1 | 67 | 32 | 
6 | CN(CCOc1cccc(C(N)=O)c1)CCc1ccc(NS(C)(=O)=O)cc1 | 0.82 | 3 | 
7 | CN(CCOC(c1ccccc1)c1ccc(NS(C)(=O)=O)cc1)CCc1ccc(NS(C)(=O)=O)cc1 (configuration not stated) | 12 | 35 | 
8 | CN(CCOc1cccc(NS(C)(=O)=O)c1)CCc1ccc(NS(C)(=O)=O)cc1 | 3 | 9 | 
9 | CN(CCCc1ccc(NS(C)(=O)=O)cc1)CCc1ccc(NS(C)(=O)=O)cc1 | 2.7 | 23 | 
10 | CN(CCOc1ccc(S(N)(=O)=O)cc1)CCc1ccc(NS(C)(=O)=O)cc1 | 2.2 | 7 | 
11 | CCN(CC)C(=O)c1ccc(OCCN(C)CCc2ccc(NS(C)(=O)=O)cc2)cc1 | 32 | 9 | 
12 | CN(CCOc1ccc(NS(C)(=O)=O)cc1Cl)CCc1ccc(NS(C)(=O)=O)cc1 | 18 | 16 | 
13 | CN(CCc1ccc(NS(C)(=O)=O)cc1)CCc1ccc(NS(C)(=O)=O)cc1 | 2 | 20 | 
14 | Cc1ccc(NS(C)(=O)=O)c(OCCN(C)CCc2ccc(NS(C)(=O)=O)cc2)c1.Cl | 17 | 24 | 
15 | CN(CCCCOc1ccc(NS(C)(=O)=O)cc1)CCc1ccc(NS(C)(=O)=O)cc1.Cl | 40 | 23 | 
16 | Cc1ccc(OCCN(C)CCc2ccc(NS(C)(=O)=O)cc2)c(C(N)=O)c1.Cl | 1 | 22 | 
17 | CNC(=O)Nc1ccc(OCCN(C)CCc2ccc(NS(C)(=O)=O)cc2)cc1.Cl | 70 | 0 | 
18 | CN(CCOc1ccccc1NS(C)(=O)=O)CCc1ccc(NS(C)(=O)=O)cc1.Cl | 2.5 | 19 | 
19 | CN(CCOc1ccc(C(F)(F)F)cc1)CCc1ccc(NS(C)(=O)=O)cc1.Cl | 90 | 30 | 
20 | CNC(=O)c1ccc(OCCN(C)CCc2ccc(NS(C)(=O)=O)cc2)cc1.Cl | 1.5 | 5 | 
21 | CN(CCCOc1ccc(NS(C)(=O)=O)cc1)CCc1ccc(NS(C)(=O)=O)cc1.Cl | 20 | 44 | 
22 | CN(CCOc1ccc(C(=O)N2CCOCC2)cc1)CCc1ccc(NS(C)(=O)=O)cc1.Cl | 20 | 15 | 
23 | CN(CCOc1ccc(NS(C)(=O)=O)cc1)CCc1ccc(NS(C)(=O)=O)cc1 [DOFETILIDE] | 0.13 | 0 | logD [3]: 0.96; MRD [4]: 269 V s-1; APD50 [5]: 170 ms; MRD [6]: 273 V s-1; MRD [7]: 273 V s-1; bioavailability [8]: 72%; APD90 [9]: <209 ms and <273 ms; APD50 [10]: 223 ms; bioavailability [11]: 100%; APD90 [12]: 288 ms; APD50 [13]: 209 ms; APD90 [14]: 246 ms; MRD [15]: 261 V s-1; APD50 [16]: 197 ms
24 | CC(C)NCC(O)c1ccc(NS(C)(=O)=O)cc1 (configuration not stated) [SOTALOL] | 200 | 5 | 
